The source made the active and inactive calls. The calls are words filed in the database; no cut-off is given here.
Key:
[1] = target: Proto-oncogene tyrosine-protein kinase Src (Homo sapiens) (UniProt P12931); test: Inhibition of Src at 10 uM
Bos taurus = species on record: Bos taurus; test: Inhibition of bovine thymus p56LCK at 10 uM by liquid scintillation counting in presence of [33gammaP]ATP
Summary of the method: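 p56lck from bovine thymus; [γ33-P]ATP with polyGT (0.5 mg/mL) substrate; staurosporine reference; liquid scintillation read-out; compounds tested at 10 µM.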

[2] = target: D(2) dopamine receptor (Homo sapiens) (UniProt P14416); test: Displacement of [3H]spiperone from human recombinant dopamine D2 receptor expressed in CHO cells at 10 uM; type: cell-based
Chain of D(2) dopamine receptor (Homo sapiens) (P14416 whole entry): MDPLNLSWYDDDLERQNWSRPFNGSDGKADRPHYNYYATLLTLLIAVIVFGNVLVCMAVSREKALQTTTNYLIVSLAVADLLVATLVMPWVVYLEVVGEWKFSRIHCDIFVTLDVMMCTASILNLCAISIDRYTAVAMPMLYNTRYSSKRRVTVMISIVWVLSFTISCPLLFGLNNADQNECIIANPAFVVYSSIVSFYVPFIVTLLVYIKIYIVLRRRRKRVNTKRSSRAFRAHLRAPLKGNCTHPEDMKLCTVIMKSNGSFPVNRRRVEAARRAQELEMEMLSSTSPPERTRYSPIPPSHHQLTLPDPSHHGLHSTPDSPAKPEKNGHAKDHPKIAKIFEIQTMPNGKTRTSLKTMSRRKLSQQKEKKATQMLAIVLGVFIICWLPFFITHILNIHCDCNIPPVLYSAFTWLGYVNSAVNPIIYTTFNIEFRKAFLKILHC
Summary of the method: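 Human recombinant D2 receptor expressed in CHO cells; [3H]spiperone ligand at 0.3 nM; (+)-buctaclamol as reference compound.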

[3] = target: Epidermal growth factor receptor (Homo sapiens) (UniProt P00533); test: Inhibition of EGFR in human A431 at 10 uM by liquid scintillation counting in presence of [33gammaP]ATP
Chain of Epidermal growth factor receptor (Homo sapiens) (P00533 whole entry): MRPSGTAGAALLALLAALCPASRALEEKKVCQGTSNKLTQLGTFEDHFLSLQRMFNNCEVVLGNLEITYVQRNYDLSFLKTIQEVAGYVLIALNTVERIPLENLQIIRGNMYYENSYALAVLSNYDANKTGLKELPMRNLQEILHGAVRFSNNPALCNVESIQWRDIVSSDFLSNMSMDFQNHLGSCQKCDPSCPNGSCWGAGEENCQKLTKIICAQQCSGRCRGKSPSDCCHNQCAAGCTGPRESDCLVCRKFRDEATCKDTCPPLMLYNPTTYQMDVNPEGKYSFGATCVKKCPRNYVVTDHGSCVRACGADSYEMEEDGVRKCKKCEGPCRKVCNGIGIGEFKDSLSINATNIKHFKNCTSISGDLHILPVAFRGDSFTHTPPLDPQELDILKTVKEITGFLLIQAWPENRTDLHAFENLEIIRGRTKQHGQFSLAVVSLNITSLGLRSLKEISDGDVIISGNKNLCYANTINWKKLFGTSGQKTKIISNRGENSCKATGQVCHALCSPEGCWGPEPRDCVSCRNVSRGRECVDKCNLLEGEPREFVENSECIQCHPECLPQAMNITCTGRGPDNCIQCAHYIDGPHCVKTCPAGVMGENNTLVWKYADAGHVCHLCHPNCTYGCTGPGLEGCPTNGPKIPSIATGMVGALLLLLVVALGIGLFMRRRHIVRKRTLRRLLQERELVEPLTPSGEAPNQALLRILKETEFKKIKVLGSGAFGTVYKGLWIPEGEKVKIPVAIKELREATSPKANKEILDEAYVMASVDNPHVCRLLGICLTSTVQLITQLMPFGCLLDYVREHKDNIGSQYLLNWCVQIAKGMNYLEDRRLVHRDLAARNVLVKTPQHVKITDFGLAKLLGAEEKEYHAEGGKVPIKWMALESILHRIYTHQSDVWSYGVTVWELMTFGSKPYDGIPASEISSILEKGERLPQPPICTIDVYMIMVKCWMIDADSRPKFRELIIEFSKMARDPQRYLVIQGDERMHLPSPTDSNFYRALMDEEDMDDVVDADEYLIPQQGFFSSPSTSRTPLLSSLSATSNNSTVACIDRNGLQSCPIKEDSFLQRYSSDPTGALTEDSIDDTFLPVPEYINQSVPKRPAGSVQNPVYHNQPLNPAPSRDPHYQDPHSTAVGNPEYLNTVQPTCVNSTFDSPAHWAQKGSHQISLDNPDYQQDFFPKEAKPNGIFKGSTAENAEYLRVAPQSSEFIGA
Summary of the method: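 EGFR kinase from A-431 cells; substrate [γ33-P]ATP plus poly GAT (0.48 mg/mL); PD 153035 reference; product measured by liquid scintillation; compounds at 10 µM.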

[4] = target: Insulin receptor (Homo sapiens) (UniProt P06213); test: Inhibition of human recombinant IR at 10 uM by liquid scintillation counting in presence of [33gammaP]ATP
Summary of the method: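 Human recombinant insulin receptor kinase; [γ33-P]ATP plus poly GT (0.03 mg/mL); staurosporine reference; liquid scintillation detection; 10 µM compound.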

Rattus norvegicus [5] = species on record: Rattus norvegicus; test: Displacement of [3H]cystisine from alpha-BGTX sensitive nicotinic acetylcholine receptor in rat cerebral cortex; type: tissue-based; design: concentration or dose not given beside the values; settings: concentration not given here
Rattus norvegicus [6] = species on record: Rattus norvegicus; test: Inhibition of rat CAM2 at 10 uM by liquid scintillation counting in presence of [33gammaP]ATP
Summary of the method: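 CaM kinase II from rat brain; [γ33-P]ATP plus autocamtide-2 (5 µM); staurosporine reference; labelled autocamtide-2 counted by liquid scintillation; compounds at 10 µM.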

[7] = target: Tyrosine-protein kinase ABL1 (Mus musculus) (UniProt P00520); test: Inhibition of mouse recombinant Abl expressed in Escherichia coli at 10 uM by fluorescence polarization
Chain of Tyrosine-protein kinase ABL1 (Mus musculus) (P00520 whole entry): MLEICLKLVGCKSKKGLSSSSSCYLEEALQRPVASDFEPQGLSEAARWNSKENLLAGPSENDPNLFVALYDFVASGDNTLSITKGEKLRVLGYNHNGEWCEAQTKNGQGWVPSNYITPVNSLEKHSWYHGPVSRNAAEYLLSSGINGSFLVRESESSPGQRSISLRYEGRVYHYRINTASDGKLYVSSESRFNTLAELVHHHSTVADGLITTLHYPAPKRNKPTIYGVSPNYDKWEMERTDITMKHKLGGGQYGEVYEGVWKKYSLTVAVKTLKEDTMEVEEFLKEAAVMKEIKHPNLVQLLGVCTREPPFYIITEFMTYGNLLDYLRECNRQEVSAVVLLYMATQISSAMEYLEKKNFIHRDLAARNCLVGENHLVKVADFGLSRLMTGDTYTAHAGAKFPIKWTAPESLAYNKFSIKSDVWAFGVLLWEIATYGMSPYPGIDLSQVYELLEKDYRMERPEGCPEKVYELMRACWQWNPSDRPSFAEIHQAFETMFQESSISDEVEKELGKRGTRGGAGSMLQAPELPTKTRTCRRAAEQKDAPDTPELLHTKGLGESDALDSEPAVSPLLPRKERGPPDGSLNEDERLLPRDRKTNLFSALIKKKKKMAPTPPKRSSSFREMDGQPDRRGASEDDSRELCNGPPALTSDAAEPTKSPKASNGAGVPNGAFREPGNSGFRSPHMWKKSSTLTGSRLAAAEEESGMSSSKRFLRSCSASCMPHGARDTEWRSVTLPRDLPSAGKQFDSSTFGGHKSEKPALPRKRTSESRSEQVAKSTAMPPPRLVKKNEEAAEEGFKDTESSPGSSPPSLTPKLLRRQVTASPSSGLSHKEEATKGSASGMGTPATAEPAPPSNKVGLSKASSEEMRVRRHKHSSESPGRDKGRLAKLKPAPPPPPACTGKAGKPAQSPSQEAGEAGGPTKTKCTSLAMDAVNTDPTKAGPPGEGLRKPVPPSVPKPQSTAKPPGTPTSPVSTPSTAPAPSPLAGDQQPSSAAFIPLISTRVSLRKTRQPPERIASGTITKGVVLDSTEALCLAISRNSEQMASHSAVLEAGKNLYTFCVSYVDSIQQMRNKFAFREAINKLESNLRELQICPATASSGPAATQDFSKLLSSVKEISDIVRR

[8] = target: T1, Alpha-2A adrenergic receptor (Rattus norvegicus) (UniProt P22909); test: Displacement of [3H]RX821002 from alpha2 adrenoceptor in rat cerebral cortex at 10 uM; type: tissue-based
T1 sequence (whole entry): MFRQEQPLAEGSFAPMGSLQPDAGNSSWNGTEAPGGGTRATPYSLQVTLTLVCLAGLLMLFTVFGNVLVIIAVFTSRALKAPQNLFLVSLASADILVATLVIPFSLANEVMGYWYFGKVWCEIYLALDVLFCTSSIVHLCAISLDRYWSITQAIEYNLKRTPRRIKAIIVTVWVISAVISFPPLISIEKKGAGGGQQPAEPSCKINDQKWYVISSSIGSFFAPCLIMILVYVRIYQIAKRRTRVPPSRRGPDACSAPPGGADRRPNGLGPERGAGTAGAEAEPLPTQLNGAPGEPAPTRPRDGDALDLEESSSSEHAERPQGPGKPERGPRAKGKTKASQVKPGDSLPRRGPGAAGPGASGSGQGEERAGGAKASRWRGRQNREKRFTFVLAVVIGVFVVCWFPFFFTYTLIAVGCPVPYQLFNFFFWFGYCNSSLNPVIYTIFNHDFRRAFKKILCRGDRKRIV
Summary of the method: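 Rat cerebral cortex source; [3H]RX 821002 ligand at 0.5 nM; yohimbine as reference compound; non-selective alpha-2 site.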

Rattus norvegicus [9] = species on record: Rattus norvegicus; test: Displacement of [3H]AMPA from AMPA receptor in rat cerebral cortex at 10 uM; type: tissue-based
[10] = system: 5-HT (non-selective) serotonin receptor (Rattus norvegicus); test: Inhibition of [3H]serotonine binding to non-selective 5-HT serotoninergic receptor in rat cerebral cortex at 10 uM
Rattus norvegicus [11] = species on record: Rattus norvegicus; test: Displacement of [3H]cystisine from alpha-BGTX insensitive nicotinic acetylcholine receptor in rat cerebral cortex at 10 uM; type: tissue-based
[12] = target: Dual specificity mitogen-activated protein kinase kinase 1 (Oryctolagus cuniculus) (UniProt P29678); test: Inhibition of rabbit recombinant MEK1 expressed in Escherichia coli at 10 uM by liquid scintillation counting in presence of [33gammaP]ATP
Chain of Dual specificity mitogen-activated protein kinase kinase 1 (Oryctolagus cuniculus) (P29678 whole entry): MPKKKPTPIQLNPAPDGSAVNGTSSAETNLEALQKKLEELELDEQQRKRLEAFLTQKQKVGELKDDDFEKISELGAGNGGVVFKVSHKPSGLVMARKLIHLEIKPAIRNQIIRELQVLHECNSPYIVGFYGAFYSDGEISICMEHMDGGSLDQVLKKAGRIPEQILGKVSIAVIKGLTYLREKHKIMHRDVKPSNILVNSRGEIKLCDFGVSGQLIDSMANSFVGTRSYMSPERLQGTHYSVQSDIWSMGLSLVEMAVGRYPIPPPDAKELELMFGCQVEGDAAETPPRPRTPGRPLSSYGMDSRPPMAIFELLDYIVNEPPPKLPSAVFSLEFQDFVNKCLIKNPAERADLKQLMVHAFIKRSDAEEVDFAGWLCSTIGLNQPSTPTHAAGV
Summary of the method: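 Rabbit recombinant MEK1 from E. coli; ATP plus unactivated MAP kinase (0.01 mg/mL) as substrate; staurosporine reference; liquid scintillation detection; 10 µM.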

[13] = target: T2, Glycogen synthase kinase-3 beta (Homo sapiens, UniProt P49841); test: Irreversible inhibition of GSK3-beta mediated phosphorylation measured after careful washes by liquid scintillation counting
T2 sequence (P49841 whole entry, looked up): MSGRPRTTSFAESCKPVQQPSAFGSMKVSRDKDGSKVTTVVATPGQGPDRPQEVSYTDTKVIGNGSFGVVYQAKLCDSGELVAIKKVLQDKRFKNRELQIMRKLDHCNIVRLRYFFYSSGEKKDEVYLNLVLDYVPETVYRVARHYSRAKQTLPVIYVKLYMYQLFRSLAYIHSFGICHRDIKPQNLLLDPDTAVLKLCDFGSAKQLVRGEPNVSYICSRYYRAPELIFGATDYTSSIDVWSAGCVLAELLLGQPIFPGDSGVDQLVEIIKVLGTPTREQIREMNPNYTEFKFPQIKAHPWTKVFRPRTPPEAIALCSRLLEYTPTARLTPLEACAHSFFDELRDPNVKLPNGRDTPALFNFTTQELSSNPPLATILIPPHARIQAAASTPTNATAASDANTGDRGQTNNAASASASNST
Summary of the method: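 His-tagged recombinant GSK-3β immobilised on nickel agarose, incubated 20 min at 37 °C with inhibitor, 15 µM ATP, [γ-32P]ATP and GS-1 in Tris/MgCl2/EGTA/EDTA pH 7.5; gel pelleted, washed three times in Tris-MgCl2 buffer, then reassayed 15 min with fresh ATP/GS-1; P81 filter scintillation; activity relative to identically handled control.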

[14] = Displacement of [3H]QNB from muscarinic receptor at 10 uM
[15] = target: D(3) dopamine receptor (Homo sapiens) (UniProt P35462); test: Displacement of [3H]spiperone from human recombinant dopamine D3 receptor expressed in CHO cells at 10 uM; type: cell-based
Chain of D(3) dopamine receptor (Homo sapiens) (P35462 whole entry): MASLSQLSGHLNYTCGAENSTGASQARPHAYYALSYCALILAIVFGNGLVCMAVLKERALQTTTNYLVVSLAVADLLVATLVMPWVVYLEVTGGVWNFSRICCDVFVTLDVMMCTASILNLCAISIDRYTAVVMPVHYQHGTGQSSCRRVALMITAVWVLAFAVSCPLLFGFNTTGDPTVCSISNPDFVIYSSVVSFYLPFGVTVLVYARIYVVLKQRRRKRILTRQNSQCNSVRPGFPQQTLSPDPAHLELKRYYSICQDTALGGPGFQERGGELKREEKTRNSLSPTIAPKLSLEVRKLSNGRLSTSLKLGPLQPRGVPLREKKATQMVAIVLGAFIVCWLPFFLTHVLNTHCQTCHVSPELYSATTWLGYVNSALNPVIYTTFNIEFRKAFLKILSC
Summary of the method: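 Human recombinant D3 receptor from CHO cells; [3H]spiperone 0.3 nM as ligand; (+)-buctaclamol reference compound.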

Rattus norvegicus [16] = species on record: Rattus norvegicus; test: Inhibition of rat recombinant MAPK at 10 uM by liquid scintillation counting in presence of [33gammaP]ATP
Summary of the method: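 Rat recombinant ERK42 MAP kinase expressed in E. coli; [γ33-P]ATP with MBP (0.5 mg/mL); staurosporine reference; liquid scintillation read-out; 10 µM compound.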

[17] = target: Glutamate NMDA receptor (Rattus norvegicus) (UniProt P35439+Q00959+Q00960+Q00961+Q62645+Q8VHN2+Q9R1M7); test: Displacement of [3H]CGP39653 from NMDA receptor in rat cerebral cortex at 10 uM; type: tissue-based
[18] = target: T2, Glycogen synthase kinase-3 beta; test: Noncompetitive inhibition of GSK3-beta by double-reciprocal plotting in presence of 15 uM ATP
Summary of the method: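 Double-reciprocal kinetics: GS-1 varied 6.5–100 µM with inhibitor 1–2 µM at fixed 15 µM ATP; [γ-32P] filter assay, V as pmol phosphate/20 min; each point mean of three experiments.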

[19] = target: Glycogen synthase kinase-3 beta (Mus musculus) (UniProt Q9WV60); test: Inhibition of GSK-3-beta-mediated tau phosphorylation in mouse granule cerebellar neurons cells after 16 hrs by Western blot
Chain of Glycogen synthase kinase-3 beta (Mus musculus) (Q9WV60 whole entry, looked up): as the sequence (P49841 whole entry, looked up) above, with T390P, T392A, A400T, T402A counted along it
Summary of the method: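 Cerebellar granule neurons from P6 mice, plated on poly-L-lysine and grown 48 h in serum-free neurobasal/B-27 with 12.5 mM KCl; compounds 0.5–25 µM; LiCl 10 mM positive control with excess myo-inositol; lysates blotted with PHF-1 and Tau-1, normalised to β-actin, densitometry; mean of three experiments, control = 100 r.u.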

[20] = target: T2, Glycogen synthase kinase-3 beta; test: Noncompetitive inhibition of GSK3-beta by double-reciprocal plotting in presence of increasing ATP
Summary of the method: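 Lineweaver-Burk analysis with ATP varied 6.5–100 µM and inhibitor 1–2 µM, GS-1 fixed at 15 µM; 20 min [γ-32P] incorporation into GS-1, V as pmol phosphate/20 min.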

N2a [21] = test: Induction of neurite growth in mouse Neuro2a cells at 0.2 uM after 16 hrs by phase-contrast photography; type: functional, cell-based
Summary of the method: (§1)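 Neuro2A mouse neuroblastoma cells grown in DMEM with 10% heat-inactivated FCS, 2 mM glutamine and antibiotics; compounds added in serum-containing medium for 16 h; control received DMSO; neurite/cytoplasmic extensions scored by phase-contrast photography.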

N2a [22] = test: Induction of neurite growth in mouse Neuro2a cells at 2 uM after 16 hrs by phase-contrast photography; type: functional, cell-based; summary of the method: as §1

Chain of Proto-oncogene tyrosine-protein kinase Src (Homo sapiens) (P12931 2-536 limits assumed): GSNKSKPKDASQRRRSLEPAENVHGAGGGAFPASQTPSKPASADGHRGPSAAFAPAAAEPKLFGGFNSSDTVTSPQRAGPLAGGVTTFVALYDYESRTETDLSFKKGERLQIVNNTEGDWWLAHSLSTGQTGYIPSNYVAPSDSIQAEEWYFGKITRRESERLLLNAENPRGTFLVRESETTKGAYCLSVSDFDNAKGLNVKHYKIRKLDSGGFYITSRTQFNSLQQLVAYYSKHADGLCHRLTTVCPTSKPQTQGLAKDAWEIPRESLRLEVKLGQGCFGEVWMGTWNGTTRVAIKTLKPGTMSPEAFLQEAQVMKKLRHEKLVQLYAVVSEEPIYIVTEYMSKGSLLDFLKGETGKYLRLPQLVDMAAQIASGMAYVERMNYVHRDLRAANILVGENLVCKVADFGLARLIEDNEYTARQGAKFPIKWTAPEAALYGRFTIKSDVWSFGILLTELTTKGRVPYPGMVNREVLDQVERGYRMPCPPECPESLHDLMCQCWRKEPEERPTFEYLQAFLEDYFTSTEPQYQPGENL

With `O=C(CCl)c1cc(Br)c(Br)s1` the inhibition [1] was 69%, the inhibition (Bos taurus) was less than 10% and the inhibition [2] was less than 10%. The inhibition [3] was less than 10%, the inhibition [4] was less than 10% and the inhibition (Rattus norvegicus [5]) was less than 10%. For the same molecule, the inhibition (Rattus norvegicus [6]) was less than 10%, the inhibition [7] was less than 10% and the inhibition [8] was less than 10%. The inhibition (Rattus norvegicus [9]) was less than 10%, the inhibition [10] was less than 10% and the inhibition (Rattus norvegicus [11]) was less than 10%. For the same molecule, the inhibition [12] was less than 10%, the Activity [13] was “Active” and the inhibition [14] was less than 10%. For the same molecule, the inhibition [15] was less than 10%, the inhibition (Rattus norvegicus [16]) was less than 10% and the inhibition [17] was less than 10%.

In the case of `O=C(CCl)c1csc(C(=O)CCl)c1`, the inhibition [1] is reported as 94%, the inhibition (Bos taurus) is reported as 49% and the inhibition [2] is reported as less than 10%. The inhibition [3] was 16%, the inhibition [4] was 12% and the inhibition (Rattus norvegicus [5]) was less than 10%. The inhibition (Rattus norvegicus [6]) was 21%, the inhibition [7] was less than 10% and the inhibition [8] was 10%. It also gave an inhibition (Rattus norvegicus [9]) of 25%, an inhibition [10] of less than 10% and an inhibition (Rattus norvegicus [11]) of less than 10%. The inhibition [12] was less than 10%, the inhibition [18] was “Active” and the inhibition [14] was less than 10%. The inhibition [15] was less than 10%, the inhibition (Rattus norvegicus [16]) was less than 10% and the Activity [19] was “Active”. For the same molecule, the inhibition [17] was less than 10%, the inhibition [20] was “Active” and the Activity (N2a [21]) was “Active”.

`O=C(CCl)c1c(Br)sc(Cl)c1Cl` showed an inhibition [1] of 26%, an inhibition (Bos taurus) of 33% and an inhibition [2] of 31%. For the same molecule, the inhibition [3] was less than 10%, the Activity (N2a [22]) was “Active” and the inhibition [4] was less than 10%. It also gave an inhibition (Rattus norvegicus [5]) of less than 10%, an inhibition (Rattus norvegicus [6]) of less than 10% and an inhibition [7] of less than 10%. The inhibition [8] was less than 10%, the inhibition (Rattus norvegicus [9]) was less than 10% and the inhibition [10] was less than 10%. For the same molecule, the inhibition (Rattus norvegicus [11]) was less than 10%, the inhibition [12] was less than 10% and the Activity [13] was “Active”. The inhibition [18] was “Active”, the inhibition [14] was less than 10% and the inhibition [15] was less than 10%. For the same molecule, the inhibition (Rattus norvegicus [16]) was less than 10%, the Activity [19] was “Active” and the inhibition [17] was 13%. For the same molecule, the inhibition [20] was “Active”.

`O=C(CCl)c1ccc(Cl)s1` showed an inhibition [1] of less than 10%, an inhibition (Bos taurus) of less than 10% and an inhibition [2] of less than 10%. The inhibition [3] was less than 10%, the inhibition [4] was less than 10% and the inhibition (Rattus norvegicus [5]) was less than 10%. For the same molecule, the inhibition (Rattus norvegicus [6]) was less than 10%, the inhibition [7] was less than 10% and the inhibition [8] was less than 10%. It also gave an inhibition (Rattus norvegicus [9]) of 17%, an inhibition [10] of less than 10% and an inhibition (Rattus norvegicus [11]) of less than 10%. The inhibition [12] was less than 10%, the inhibition [14] was less than 10% and the inhibition [15] was less than 10%. The inhibition (Rattus norvegicus [16]) was less than 10%, the Activity [19] was “Active” and the inhibition [17] was less than 10%.

— ChEMBL document CHEMBL1152606, “Thienylhalomethylketones: Irreversible glycogen synthase kinase 3 inhibitors as useful pharmacological tools” (Bioorg Med Chem, 2009)
